Legend:
[1] = biological target: Human immunodeficiency virus type 1 reverse transcriptase (Human immunodeficiency virus 1, UniProt Q72547, P236L); assay: Inhibition of Reverse transcriptase (P236L) using poly(rA)600:oligo(dT)10 as template primer.
[2] = biological target: Human immunodeficiency virus type 1 reverse transcriptase (Human immunodeficiency virus 1, UniProt Q72547); assay: Inhibition of Reverse transcriptase (Wild Type) with poly(rA)600:oligo(dT)10 template primer
In short: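 Recombinant wild-type HIV-1 RT was assayed for RNA-dependent DNA polymerase activity on poly(rA)600:oligo(dT)10 template:primer. Duplicate points were run at 6 drug concentrations, and IC50 was derived by nonlinear least-squares fit.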

[3] = biological target: Human immunodeficiency virus type 1 reverse transcriptase (Human immunodeficiency virus 1, UniProt Q72547, Y181C); assay: Inhibition of Reverse transcriptase (Y181C) using poly(rA)600:oligo(dT)10 as template primer.
[4] = IV clearance determined at an peroral dose of 30.2 mg/kg.; type: ADME, organism-based; set-up: dose 30.2 mg/kg, route oral; conditions: in vivo, po, read-out: Clearance
In short: (§1)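 Male Sprague–Dawley rats, fasted, dosed iv and orally in a crossover design with a 1-week washout between treatments (N = 3). Clearance, Vss and absolute oral bioavailability were taken from the iv and po legs.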

[5] = Oral bioavailability (dose 15 mg/kg i.v.); type: ADME, organism-based; conditions: eutheria, in vivo; in short: as §1
[6] = Apparent terminal disposition half life […] at iv dose of 15 mg/kg; type: ADME, organism-based; set-up: dose 15 mg/kg, route intravenous; conditions: read-out: T1/2 beta (converted)
[7] = Apparent terminal disposition half life […] at peroral dose of 30.2 mg/kg.; type: ADME, organism-based; set-up: dose 30.2 mg/kg, route oral; conditions: po, read-out: T1/2 beta (converted)
[8] = Steady state volume of distribution (VSS) determined against male Sprague-Dawley rats at an iv dose of 15 mg/kg; type: ADME, organism-based; set-up: dose 15 mg/kg, route intravenous; conditions: rat, in vivo, read-out: Vss; in short: as §1
Rattus norvegicus [9] = assay: Steady state volume of distribution (VSS) determined against male Sprague-Dawley rats at an peroral dose of 30.2 mg/kg.; type: ADME, organism-based; set-up: dose 30.2 mg/kg, route oral; conditions: in vivo, po; in short: as §1
[10] = system: Human immunodeficiency virus 1; assay: (§2) Antiviral activity against L-drug-resistant viral strain HIV-1 IIIB using L-697,661 as a comparator.; type: functional
[11] = system: Human immunodeficiency virus 1; assay: Antiviral activity against BHAP-resistant viral strain HIV-1 IIIB using Delaviridine (U-90512) as a comparator.; type: functional
[12] = system: Human immunodeficiency virus 1; assay: (§3) Antiviral activity against BHAP-resistant viral strain HIV-1 MF using Delaviridine (U-90512) as a comparator.; type: functional
[13] = Absolute oral bioavailability at an iv dose of 14 mg/kg; type: ADME, organism-based; conditions: in vivo, read-out: Bioavailabiility; in short: as §1
[14] = IV clearance determined at an peroral dose of 15 mg/kg.; type: ADME, organism-based; set-up: dose 15 mg/kg, route oral; conditions: in vivo, po, read-out: Clearance
[15] = Apparent terminal disposition half life […] at iv dose of 14 mg/kg; type: ADME, organism-based; set-up: dose 14 mg/kg, route intravenous; conditions: read-out: T1/2 beta (converted)
[16] = Apparent terminal disposition half life […] at peroral dose of 15 mg/kg.; type: ADME, organism-based; set-up: dose 15 mg/kg, route oral; conditions: po, read-out: T1/2 beta (converted)
[17] = Steady state volume of distribution (VSS) determined against male Sprague-Dawley rats at an iv dose of 14 mg/kg; type: ADME, organism-based; set-up: dose 14 mg/kg, route intravenous; conditions: rat, in vivo, read-out: Vss; in short: as §1
[18] = Steady state volume of distribution (VSS) determined against male Sprague-Dawley rats at an peroral dose of 15 mg/kg.; type: organism-based; set-up: dose 15 mg/kg; in short: as §1
[19] = biological target: Human immunodeficiency virus type 1 reverse transcriptase (Human immunodeficiency virus 1) (UniProt Q72547); assay: Percent inhibition of Reverse transcriptase (RNA-dependent DNA polymerase activity against P236l RT) using poly(rA)600:oligo(dT)10 as template primer at 1 uM
In short: (§4)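 Recombinant RT (WT, P236L or Y181C) was assayed for RNA-dependent DNA polymerase activity with poly(rA)600:oligo(dT)10 as template:primer. Percent inhibition was measured with compound at a single concentration of 1 μM.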

[20] = biological target: Human immunodeficiency virus type 1 reverse transcriptase (Human immunodeficiency virus 1) (UniProt Q72547); assay: Percent inhibition of Reverse transcriptase (RNA-dependent DNA polymerase activity against Wild Type RT) using poly(rA)600:oligo(dT)10 as template primer at 1 uM; in short: as §4
[21] = system: Human immunodeficiency virus type 1 reverse transcriptase (Human immunodeficiency virus 1), Q72547 [Y181C]; assay: Percent inhibition of Reverse transcriptase (RNA-dependent DNA polymerase activity against Y181C RT) using poly(rA)600:oligo(dT)10 as template primer at 1 uM; in short: as §4
[22] = system: Human immunodeficiency virus 1; assay: as §3; type: functional, organism-based
[23] = system: Human immunodeficiency virus 1; assay: as §2; type: functional, organism-based
[24] = Half life of the parent compound upon microsomal incubation in the presence of hepatic microsomal cytochrome P450.; type: ADME, Microsome; conditions: liver microsomes
[25] = Absolute oral bioavailability at an iv dose of 15.2 mg/kg; type: ADME, organism-based; conditions: in vivo, read-out: Bioavailabiility; in short: as §1
[26] = IV clearance determined at an peroral dose of 30.3 mg/kg.; type: ADME, organism-based; set-up: dose 30.3 mg/kg, route oral; conditions: in vivo, po, read-out: Clearance; in short: as §1
[27] = Apparent terminal disposition half life […] at iv dose of 15.2 mg/kg; type: ADME, organism-based; set-up: dose 15.2 mg/kg, route intravenous; conditions: read-out: T1/2 beta (converted)
[28] = Apparent terminal disposition half life […] at peroral dose of 30.3 mg/kg.; type: ADME, organism-based; set-up: dose 30.3 mg/kg, route oral; conditions: po, read-out: T1/2 beta (converted)
[29] = Steady state volume of distribution (VSS) determined against male Sprague-Dawley rats at an iv dose of 15.2 mg/kg; type: ADME, organism-based; set-up: dose 15.2 mg/kg, route intravenous; conditions: rat, in vivo, read-out: Vss; in short: as §1
Rattus norvegicus [30] = assay: Steady state volume of distribution (VSS) determined against male Sprague-Dawley rats at an peroral dose of 30.3 mg/kg.; type: ADME, organism-based; set-up: dose 30.3 mg/kg, route oral; conditions: in vivo, po; in short: as §1
[31] = IV clearance determined at an iv dose of 15.2 mg/kg; type: ADME, organism-based; set-up: dose 15.2 mg/kg, route intravenous; conditions: in vivo; in short: as §1
[32] = Absolute oral bioavailability at an peroral dose of 30.3 mg/kg orally.; type: ADME, organism-based; conditions: in vivo, read-out: Bioavailabiility; in short: as §1
[33] = IV clearance determined at an iv dose of 15 mg/kg; type: ADME, organism-based; set-up: dose 15 mg/kg, route intravenous; conditions: in vivo
[34] = IV clearance determined at an peroral dose of 30 mg/kg.; type: ADME, organism-based; set-up: dose 30 mg/kg, route oral; conditions: in vivo, po, read-out: Clearance; in short: as §1
[35] = Absolute oral bioavailability at an peroral dose of 30 mg/kg orally; type: ADME, organism-based; conditions: in vivo, read-out: Bioavailabiility; in short: as §1
Rattus norvegicus [36] = assay: Steady state volume of distribution (VSS) determined against male Sprague-Dawley rats at an peroral dose of 30 mg/kg.; type: ADME, organism-based; set-up: dose 30 mg/kg, route oral; conditions: in vivo, po; in short: as §1
[37] = Apparent terminal disposition half life […] at peroral dose of 30 mg/kg.; type: ADME, organism-based; set-up: dose 30 mg/kg, route oral; conditions: po, read-out: T1/2 beta (converted)

CCCN(c1ncccc1CC)C1CCN(C(=O)c2cc3cc(NS(C)(=O)=O)ccc3[nH]2)CC1
IC50 [1]: 540 nM
IC50 [2]: 130 nM
IC50 [3]: 910 nM

COC(=O)c1cccnc1N(C)C1CCN(C(=O)c2cc3cc(NS(C)(=O)=O)ccc3[nH]2)CC1
IC50 [1]: 13000 nM
IC50 [2]: 250 nM
IC50 [3]: 21000 nM

CN(c1ncccc1CO)C1CCN(C(=O)c2cc3cc(NS(C)(=O)=O)ccc3[nH]2)CC1
IC50 [1]: 7000 nM
IC50 [3]: 15000 nM

CC(C)Nc1cccnc1N(C)C1CCN(C(=O)c2cc3cc(NS(C)(=O)=O)ccc3[nH]2)CC1
CL/F [4]: 44 mL/min/kg
bioavailability [5]: 4.3%
half-life [6]: 40.2 min
half-life [7]: 40.2 min
Vd [8]: 2.5 L/kg
Vss (Rattus norvegicus [9]): 2.5 L/kg
EC90 [10]: 1000 nM

CCc1cc(NCc2nc3c(Cl)ccc(Cl)c3o2)c(O)nc1C [L-697661]
EC90 [11]: 4000 nM
EC90 [12]: 430 nM
EC90 [10]: > 10000 nM

CCNc1cccnc1N(CC)C1CCN(C(=O)c2cc3cc(NS(C)(=O)=O)ccc3[nH]2)CC1
IC50 [1]: 360 nM
IC50 [2]: 430 nM
IC50 [3]: 390 nM

CC(C)Nc1cccnc1N1CCN(C(=O)c2cc3cc(NS(C)(=O)=O)ccc3[nH]2)CC1 [DELAVIRDINE]
bioavailability [13]: 64%
CL/F [14]: 13.6 mL/min/kg
half-life [15]: 60 min
half-life [16]: 60 min
Vd [17]: 1.21 L/kg
EC90 [12]: > 10000 nM
Vdss [18]: 1.21 L/kg

CCN(c1ncccc1COC)C1CCN(C(=O)c2cc3cc(NS(C)(=O)=O)ccc3[nH]2)CC1
EC90 [12]: 770 nM
EC90 [10]: 1000 nM
IC50 [1]: 300 nM
IC50 [2]: 140 nM
IC50 [3]: 840 nM

CCN(c1ncccc1NC(C)C)C1CCN(C(=O)c2cc3cc(NS(C)(=O)=O)ccc3[nH]2)CC1
IC50 [1]: 170 nM

CCCc1cccnc1N(C)C1CCN(C(=O)c2cc3cc(NS(C)(=O)=O)ccc3[nH]2)CC1
inhibition [19]: 40%
inhibition [20]: 84%
inhibition [21]: 25%

CCc1cccnc1N(C)C1CCN(C(=O)c2cc3cc(NS(C)(=O)=O)ccc3[nH]2)CC1
IC50 [1]: 1100 nM
IC50 [2]: 61 nM
IC50 [3]: 2000 nM

COCc1cccnc1N(C)C1CCN(C(=O)c2cc3cc(NS(C)(=O)=O)ccc3[nH]2)CC1
EC50 [22]: 3000 nM
EC50 [23]: > 3000 nM
IC50 [1]: 6800 nM
IC50 [2]: 140 nM
IC50 [3]: 11000 nM

CCN(c1ncccc1CC(C)C)C1CCN(C(=O)c2cc3cc(NS(C)(=O)=O)ccc3[nH]2)CC1
half-life [24]: 2.29 min
EC90 [11]: 50 nM
EC90 [12]: 1000 nM
EC90 [10]: 100 nM
IC50 [1]: 430 nM
IC50 [2]: 410 nM
IC50 [3]: 880 nM

CC(C)Cc1cccnc1N(C)C1CCN(C(=O)c2cc3cc(NS(C)(=O)=O)ccc3[nH]2)CC1
bioavailability [25]: 64%
CL/F [26]: 45 mL/min/kg
half-life [27]: 53.4 min
half-life [28]: 53.4 min
Vd [29]: 2.73 L/kg
Vss (Rattus norvegicus [30]): 2.73 L/kg
half-life [24]: 5.9 min
EC50 [23]: > 1000 nM
EC90 [12]: 1800 nM
IC50 [1]: 1100 nM
IC50 [2]: 510 nM
IC50 [3]: 2600 nM
clearance [31]: 45 mL/min/kg
bioavailability [32]: 64%

CCc1cccnc1N(CC)C1CCN(C(=O)c2cc3cc(NS(C)(=O)=O)ccc3[nH]2)CC1
IC50 [1]: 210 nM
IC50 [2]: 98 nM
IC50 [3]: 430 nM

CCCc1cccnc1N(CC)C1CCN(C(=O)c2cc3cc(NS(C)(=O)=O)ccc3[nH]2)CC1
clearance [33]: 67 mL/min/kg
CL/F [34]: 67 mL/min/kg
bioavailability [5]: 9.8%
bioavailability [35]: 9.8%
half-life [6]: 49.2 min
Vd [8]: 3.2 L/kg
Vss (Rattus norvegicus [36]): 3.2 L/kg
half-life [24]: 1.68 min
EC90 [11]: 40 nM
EC90 [12]: 100 nM
EC90 [10]: 90 nM
IC50 [1]: 370 nM
IC50 [2]: 270 nM
IC50 [3]: 450 nM
half-life [37]: 49.2 min

— ChEMBL document CHEMBL1132431, “Synthesis and structure-activity relationships of the (alkylamino)piperidine-containing BHAP class of non-nucleoside reverse transcriptase inhibitors: effect of 3-alkylpyridine ring substitution” (J Med Chem, 1999)
